For data set [1], the system named is Ribosome. Description: Inhibition of ribosome-mediated protein synthesis in rabbit reticulocytes after 60 mins by coupled transcription/translation assay. Type of data set: subcellular, Oryctolagus cuniculus. Summed up:
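Eukaryotic inhibition used the TNT T7 Quick coupled transcription/translation system with T7 control luciferase DNA. Varied aminoglycoside concentrations were incubated with the 10 µl reaction at 30 °C for 60 min and ice-cooled 5 min. Samples were diluted in the same buffer and luminescence was read on adding luciferase reagent. IC50 was fitted from at least three independent experiments.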

The test system of data set [2] is HeLa. The experiment in a line: Ratio of compound IC50 to gentamicin IC50 for inhibition of mitochondrial ribosome- protein synthesis in human HeLa cells. Type of data set: subcellular.
Data set [3] concerns Escherichia coli. Description: Antibacterial activity against Escherichia coli R477/100 by microdilution method. Type of data set: functional.
A short description of data set [4]: (§1) Cytotoxicity against human HEK293 cells assessed as cell viability after 48 hrs by XTT based calorimetric assay. The note with it: HEK293 cells, read-out: LC50. Summed up:
(§2)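 Cells seeded at 5,000/well in DMEM with 10% FBS and 1% glutamine at 37 °C, 5% CO₂; after overnight culture, graded aminoglycoside concentrations added for a further 48 hr. XTT viability read-out with 3 hr incubation by optical density, viability expressed relative to untreated cultures; LC50 fitted from concentration-response curves of at least three independent experiments.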

A short description of data set [5]: Selectivity ratio of IC50 for ribosome-mediated protein synthesis in rabbit reticulocytes to IC50 for ribosome S30 subunit-mediated protein synthesis in Escherichia coli.
A short description of data set [6]: Inhibition of ribosome S30 subunit-mediated protein synthesis in Escherichia coli after 60 mins by coupled transcription/translation assay. An outline of the steps: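 Prokaryotic coupled transcription/translation with a luciferase read-out. Varied aminoglycoside concentrations were incubated with the 10 µl reaction at 37°C for 60 min, then ice-cooled 5 min. Samples were diluted in tris-phosphate (25 mM, pH 7.8), DTT, CDTA, glycerol, Triton X-100 and BSA, and luminescence was read on adding luciferase reagent. IC50 was fitted from at least three independent experiments.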

The test system of data set [7] is Ribosome. The experiment in a line: Inhibition of ribosome-mediated translation of CFTR W1282X nonsense mutant gene expressed in rabbit reticulocytes harboring p2luc plasmid after 16 hrs by dual luciferase reporter gene assay. Type of data set: subcellular. The arrangement: scale not given: the % may be the effect or the level left.
The test system of data set [8] is Ribosome. Description: Inhibition of ribosome-mediated translation of CFTR G542X nonsense mutant gene expressed in rabbit reticulocytes harboring p2luc plasmid after 16 hrs by dual luciferase reporter gene assay. Also on record: scale not given: the % may be the effect or the level left. Type of data set: subcellular.
Data set [9] deals with Ribosome. The experiment in a line: Inhibition of ribosome-mediated translation of IDUA Q70X nonsense mutant gene expressed in rabbit reticulocytes harboring p2luc plasmid after 16 hrs by dual luciferase reporter gene assay. Also on record: scale not given: the % may be the effect or the level left. Type of data set: subcellular.
Data set [10] has as its system Ribosome. The experiment in a line: Inhibition of ribosome-mediated translation of PCDH15 R3X nonsense mutant gene expressed in rabbit reticulocytes harboring p2luc plasmid after 16 hrs by dual luciferase reporter gene assay. Type of data set: subcellular. The arrangement: scale not given: the % may be the effect or the level left.
The test system of data set [11] is Ribosome. Description: Inhibition of ribosome-mediated translation of PCDH15 R245X nonsense mutant gene expressed in rabbit reticulocytes harboring p2luc plasmid after 16 hrs by dual luciferase reporter gene assay. Type of data set: subcellular. Also on record: scale not given: the % may be the effect or the level left.
The subject of data set [12] is Ribosome. The experiment in a line: Inhibition of ribosome-mediated translation of DMD R3381X nonsense mutant gene expressed in rabbit reticulocytes harboring p2luc plasmid after 16 hrs by dual luciferase reporter gene assay. The arrangement: scale not given: the % may be the effect or the level left. Type of data set: subcellular.
The test system of data set [13] is HFF. Description: Cytotoxicity against human HFF cells assessed as cell viability after 48 hrs by XTT based calorimetric assay relative to control. Summed up:
as §2

For data set [14], the system named is Bacillus subtilis. Description: Antibacterial activity against Bacillus subtilis ATCC-6633 by double-microdilution method. Type of data set: functional, organism-based.
Data set [15] addresses mitochondrial ribosome (Homo sapiens). Description: Inhibition of mitochondrial ribosome-mediated protein synthesis in human HeLa cells assessed as {35S]methionine incorporation by autoradiography.
The test system of data set [16] is HEK293. The data set is described as §1. The note with it: hek293, 48 h, read-out: LC50 (the source's name). Summed up:
as §2

≈ marks a conversion by molar mass, not a printed value. Where a name gives a salt, the structure may show the parent alone. Calls of active or inactive are those of the source. The calls are words filed in the database; no cut-off is given here.

These results are taken from ChEMBL document CHEMBL2203148, “Increased selectivity toward cytoplasmic versus mitochondrial ribosome confers improved efficiency of synthetic aminoglycosides in fixing damaged genes: a strategy for treatment of genetic diseases caused by nonsense mutations” (J Med Chem, 2012).

Regarding `NCC[C@H](O)C(=O)N[C@@H]1C[C@H](N)[C@@H](O[C@H]2O[C@H](CO)[C@@H](O)[C@H](O)[C@H]2N)[C@H](O[C@@H]2O[C@H](CN)[C@@H](O)[C@H]2O)[C@H]1O`, the IC50 in [1] is 24 µM; in [6], 0.2 µM. The Ratio IC50 was 19 in data set [2] and 151 in data set [5]. Also, it took 588 µM (≈ 327 µg/mL) to inhibit growth in data set [3] (MIC). In addition, the CC50 at 48 h in data set [4] stood at 5500 µM.

Consider `C[C@@H](O)[C@H]1O[C@H](O[C@H]2[C@H](O[C@@H]3O[C@H](CN)[C@@H](O)[C@H]3O)[C@@H](O)[C@H](N)C[C@@H]2N)[C@H](N)[C@@H](O)[C@@H]1O`, for which the Activity in data set [7], in data set [8], in [9], in data set [10], in [11] and in [12] was 20% throughout. The CC50 at 48 h in data set [4] was 22200 µM. Further, in data set [5], the Ratio IC50 is 15. Besides, the IC50 in data set [6] is 1.1 µM.

Turning to `C[C@H](N)[C@H]1O[C@@H](O[C@@H]2[C@@H](O)[C@H](N)C[C@H](N)[C@H]2O[C@H]2O[C@H](CO)[C@@H](O)[C@H](O)[C@H]2N)[C@H](O)[C@@H]1O`, the IC50 was determined as 16 µM in data set [1] and 2 µM in data set [6]. Inhibition of growth in data set [3] (MIC) required 2660 µM (≈ 1250 µg/mL). Further, the Ratio IC50 in data set [5] came out at 7.9.

In the case of `CN[C@@H]1[C@@H](O)[C@@H](O[C@@H]2[C@@H](O)[C@H](O[C@H]3O[C@H]([C@@H](C)O)[C@@H](O)[C@H](O)[C@H]3N)[C@@H](N)C[C@H]2N)OC[C@]1(C)O.O=S(=O)(O)O` [GENETICIN SULFATE SALT], the 50% inhibitory concentration (IC50) in data set [1] is 2 µM; in data set [6] it was 0.01 µM. Also, it took 9 µM to inhibit growth in [3] (MIC). Also, the Activity result in data set [13] is “Non-toxic”. For the same molecule, in data set [14], the outcome was Active.

Consider “GENTAMICIN SULFATE [listing 1 of 2 here]”, for which the 50% inhibitory concentration (IC50) amounted to 62 µM in data set [1] and 26 µM in data set [15]. For the same molecule, the CC50 in data set [16] is 2500 µM.

Take `C[C@@H](N)[C@H]1O[C@@H](O[C@@H]2[C@@H](O)[C@H](NC(=O)[C@@H](O)CCN)C[C@H](N)[C@H]2O[C@H]2O[C@H](CO)[C@@H](O)[C@H](O)[C@H]2N)[C@H](O)[C@@H]1O`: the figures for the IC50 in [1] and in data set [6] were 4.6 µM and 0.8 µM, respectively. The same molecule registered an MIC in data set [3] of 1060 µM (≈ 602 µg/mL). Moreover, in [5], the Ratio IC50 came out at 5.7.

As to `C[C@@H](N)[C@H]1O[C@@H](O[C@@H]2[C@@H](O)[C@H](NC(=O)[C@@H](O)CCN)C[C@H](N)[C@H]2O[C@H]2O[C@H]([C@@H](C)O)[C@@H](O)[C@H](O)[C@H]2N)[C@H](O)[C@@H]1O`, the IC50 in [1] stood at 0.9 µM; in data set [6], 1.8 µM. In data set [3], this molecule registered a minimal inhibitory concentration (MIC) of 384 µM (≈ 224 µg/mL). Besides, the Activity entry in data set [9] was “Dose-dependent effect”. The CC50 at 48 h in data set [4] was 5400 µM. Also, the Ratio IC50 in data set [5] amounted to 0.5.

Take `C[C@H](N)[C@H]1O[C@@H](O[C@@H]2[C@@H](O)[C@H](NC(=O)[C@@H](O)CCN)C[C@H](N)[C@H]2O[C@H]2O[C@H](CO)[C@@H](O)[C@H](O)[C@H]2N)[C@H](O)[C@@H]1O`: the IC50 in [1] is 5.2 µM; in data set [6] it was 2.3 µM. The MIC in data set [3] was 1070 µM (≈ 608 µg/mL). In addition, the Ratio IC50 in data set [5] turned out to be 2.3.

Regarding `C[C@@H](O)[C@H]1O[C@H](O[C@H]2[C@H](O[C@@H]3O[C@H](CN)[C@@H](O)[C@H]3O)[C@@H](O)[C@H](NC(=O)[C@@H](O)CCN)C[C@@H]2N)[C@H](N)[C@@H](O)[C@@H]1O`, the values for the IC50 in data set [1] and in data set [6] were 2.8 µM and 1 µM, respectively. In addition, the Activity in data set [7], in data set [8], in data set [9], in data set [10], in [11] and in data set [12] was 50% each time. For the same molecule, it took 556 µM (≈ 317 µg/mL) to inhibit growth in [3] (MIC). For the same molecule, in data set [4], the CC50 at 48 h came to 5800 µM. For the same molecule, the Ratio IC50 in data set [5] was 2.9.

With `C[C@H](N)[C@H]1O[C@@H](O[C@@H]2[C@@H](O)[C@H](NC(=O)[C@@H](O)CCN)C[C@H](N)[C@H]2O[C@H]2O[C@H]([C@@H](C)O)[C@@H](O)[C@H](O)[C@H]2N)[C@H](O)[C@@H]1O`, the values for the 50% inhibitory concentration (IC50) in data set [1] and in [6] were 0.7 µM and 1.8 µM, respectively. In data set [3], this molecule returned an MIC of 384 µM (≈ 224 µg/mL). Moreover, in data set [4], the CC50 at 48 h was 5100 µM. Also, in data set [5], the Ratio IC50 came to 0.4.

As for “GENTAMICIN SULFATE [listing 2 of 2 here]”, the Activity in [7], in data set [8], in data set [9], in data set [10], in [11] and in data set [12] was 20% in each case. This molecule yielded an MIC in data set [3] of 6 µM. The outcome in data set [14] was Active. The Ratio IC50 in [5] came out at 2210.

In the case of `NC[C@H]1O[C@@H](O[C@@H]2[C@@H](O)[C@H](N)C[C@H](N)[C@H]2O[C@H]2O[C@H](CO)[C@@H](O)[C@H](O)[C@H]2N)[C@H](O)[C@@H]1O`, the IC50 came to 31 µM in data set [1] and 0.5 µM in [6]. Besides, 790 µM (≈ 359 µg/mL) was the least that counted as inhibitory in data set [3] (MIC). Moreover, the CC50 at 48 h in data set [4] came to 21900 µM. Also, in data set [5], the Ratio IC50 was determined as 68.

`C[C@H](N)[C@H]1O[C@@H](O[C@@H]2[C@@H](O)[C@H](N)C[C@H](N)[C@H]2O[C@H]2O[C@H]([C@@H](C)O)[C@@H](O)[C@H](O)[C@H]2N)[C@H](O)[C@@H]1O`: the IC50 turned out to be 1.5 µM in data set [1] and 1.1 µM in data set [6]. The Activity in data set [7], in [8], in [9], in data set [10], in data set [11] and in [12] was 50% in each case. In data set [3], this molecule came in with an MIC of 768 µM (≈ 371 µg/mL). In data set [4], the CC50 at 48 h was determined as 5400 µM. In addition, the Ratio IC50 in data set [5] turned out to be 1.3.

As for `C[C@@H](N)[C@H]1O[C@@H](O[C@@H]2[C@@H](O)[C@H](N)C[C@H](N)[C@H]2O[C@H]2O[C@H]([C@@H](C)O)[C@@H](O)[C@H](O)[C@H]2N)[C@H](O)[C@@H]1O`, the IC50 in [1] stood at 8 µM; in [6], 1.9 µM. Besides, the Activity in [7], in data set [8], in data set [9], in [10], in [11] and in data set [12] was 20% each time. Moreover, the MIC in data set [3] was determined as 1540 µM (≈ 741 µg/mL). Besides, the CC50 at 48 h in data set [4] stood at 16500 µM. In addition, the Ratio IC50 in data set [5] was 4.3.

Consider `NC[C@@H]1O[C@H](O[C@H]2[C@@H](O)[C@H](O[C@@H]3[C@@H](O)[C@H](N)C[C@H](N)[C@H]3O[C@H]3O[C@H](CO)[C@@H](O)[C@H](O)[C@H]3N)O[C@@H]2CO)[C@H](N)[C@@H](O)[C@@H]1O` [PAROMOMYCIN SULFATE], for which the IC50 in data set [1] worked out at 57 µM; in data set [6], 0.05 µM. The molecule further had an MIC in data set [3] of 22 µM. The Ratio IC50 in [5] came out at 1120.

For the molecule `C[C@@H](N)[C@H]1O[C@@H](O[C@@H]2[C@@H](O)[C@H](N)C[C@H](N)[C@H]2O[C@H]2O[C@H](CO)[C@@H](O)[C@H](O)[C@H]2N)[C@H](O)[C@@H]1O`, the IC50 in data set [1] stood at 28 µM; in data set [6] it was 2.1 µM. In data set [3], this molecule had a minimal inhibitory concentration (MIC) of 4990 µM (≈ 2340 µg/mL). Further, the Ratio IC50 in data set [5] stood at 13.
